Here are results for 15 molecules from ChEMBL document CHEMBL1138073, “Arylamide derivatives as allosteric inhibitors of the integrin alpha2beta1/type I collagen interaction” (Bioorg Med Chem Lett, 2006).

A short description of test [1]: Inhibition of collagen binding to integrin alpha-2-beta-1 by ELISA. Further details: species or system Homo sapiens. An outline of the steps:
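Collagen type I (soluble) immobilized on 96-well plate; recombinant GST-tagged α2 I-domain added with increasing concentrations of inhibitor. Bound I-domain detected with peroxidase-conjugated anti-GST antibody, colorimetric read at 405 nm; IC50 derived from concentration series.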

Test [2] can be described thus: Inhibition of collagen binding to integrin alpha-2-beta-1 in intact platelets. Details: species or system Homo sapiens. An outline of the steps:
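Gel-filtered human platelets allowed to adhere to type I collagen immobilized on 96-well plates in presence of inhibitor; inhibition scored by number of bound platelets.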

The subject of a further test is Platelet. The test can be described thus: Inhibition of collagen-induced platelet aggregation at 5 uM. Conditions: Homo sapiens. It counts as functional, cell-based.

Each structure is given as a SMILES string. pIC50: −log10 of the molar value. Activity calls are given as the source filed them. The rule behind the calls is not given here. Where only a bound is given, the exact number is not on record here.

By pIC50 is commonly meant the IC50 on a negative log10 scale, so that one unit is a factor of ten. As to `C[C@@H](N)C(=O)Nc1cc(C(C)(C)C)cc(NC(=O)c2cccc(C(=O)Nc3cc(C(C)(C)C)cc(NC(=O)[C@@H](C)N)c3SCCN)c2)c1SCCN`, the pIC50 was under 4.30 in test [1] and under 4.00 in test [2].

Turning to `NCCSc1c(N)cccc1NC(=O)c1cccc(C(=O)Nc2cccc(NC(=O)[C@@H](N)Cc3ccc4ccccc4c3)c2SCCN)c1`, the pIC50 is under 4.30 in test [1] and 4.07 in test [2].

For `NCCSc1c(NC(=O)c2cccc(C(=O)Nc3cccc(NC(=O)[C@H](N)Cc4ccc5ccccc5c4)c3SCCN)c2)cccc1NC(=O)[C@H](N)Cc1ccc2ccccc2c1`, the pIC50 in test [1] was 4.71; in test [2], 4.77.

With `NCCSc1c(NC(=O)c2cccc(C(=O)Nc3cccc(NC(=O)[C@@H](N)Cc4ccc5ccccc5c4)c3SCCN)c2)cccc1NC(=O)[C@@H](N)Cc1ccc2ccccc2c1`, the negative-log IC50 (pIC50) was 5.21 in test [1] and 5.00 in test [2].

For `CC(C)(C)c1cc(NC(=O)CN)c(SCCN)c(NC(=O)c2cccc(C(=O)Nc3cc(C(C)(C)C)cc(NC(=O)CN)c3SCCN)c2)c1`, the pIC50 is under 4.30 in test [1] and under 4.00 in test [2].

Consider `CC(C)(C)c1ccc(SCCN)c(NC(=O)c2cc(C(=O)Nc3cc(C(C)(C)C)ccc3SCCN)c(OCCN)cc2OCCN)c1`, for which the pIC50 was under 4.30 in test [1] and under 4.00 in test [2].

For the molecule `NCCOc1cc(C(=O)Nc2cccc(NC(=O)[C@H](N)Cc3ccccc3)c2SCCN)cc(C(=O)Nc2cccc(NC(=O)[C@H](N)Cc3ccccc3)c2SCCN)c1`, the pIC50 was under 4.30 in test [1] and 4.36 in test [2].

Turning to `NCCSc1c(N)cccc1NC(=O)c1cccc(C(=O)Nc2cccc(NC(=O)[C@H](N)Cc3cccnc3)c2SCCN)c1`, the pIC50 was under 4.30 in test [1] and under 4.00 in test [2].

As for `CC(C)(C)c1cc(NC(=O)c2cccc(C(=O)Nc3cc(C(C)(C)C)cc(NC(=O)[C@@H](N)CCCN=C(N)N)c3SCCN)c2)c(SCCN)c(NC(=O)[C@@H](N)CCCN=C(N)N)c1`, the pIC50 is under 4.30 in test [1] and under 4.00 in test [2].

Turning to `CC(C)(C)c1cc(NC(=O)CCCN)c(SCCN)c(NC(=O)c2cccc(C(=O)Nc3cc(C(C)(C)C)cc(NC(=O)CCCN)c3SCCN)c2)c1`, the results for the pIC50 in test [1] and in test [2] were under 4.30 and under 4.00, respectively.

For the molecule `CC(C)(C)c1cc(NC(=O)c2cccc(C(=O)Nc3cc(C(C)(C)C)cc(NC(=O)[C@H](N)Cc4ccc5ccccc5c4)c3SCCN)c2)c(SCCN)c(NC(=O)[C@H](N)Cc2ccc3ccccc3c2)c1`, the pIC50 was under 4.70 in test [1] and 4.84 in test [2].

Take `CC(C)(C)c1cc(NC(=O)c2cccc(C(=O)Nc3cc(C(C)(C)C)cc(NC(=O)[C@H](N)Cc4cccnc4)c3SCCN)c2)c(SCCN)c(NC(=O)[C@H](N)Cc2cccnc2)c1`: the pIC50 was under 4.30 in test [1] and under 4.00 in test [2].

As to `NCCSc1c(N)cccc1NC(=O)c1cccc(C(=O)Nc2cccc(NC(=O)[C@H](N)Cc3ccc4ccccc4c3)c2SCCN)c1`, the pIC50 is under 4.30 in test [1] and 4.19 in test [2].

`CC(C)(C)c1cc(NC(=O)c2cccc(C(=O)Nc3cc(C(C)(C)C)cc(NC(=O)[C@@H](N)Cc4ccc5ccccc5c4)c3SCCN)c2)c(SCCN)c(NC(=O)[C@@H](N)Cc2ccc3ccccc3c2)c1`: the pIC50 was 5.32 in test [1] and 5.47 in test [2]. Besides, in the test with Platelet, the result was Active.

`CC(C)(C)c1cc(NC(=O)c2cccc(C(=O)Nc3cc(C(C)(C)C)cc(NC(=O)[C@H](N)Cc4c[nH]c5ccccc45)c3SCCN)c2)c(SCCN)c(NC(=O)[C@H](N)Cc2c[nH]c3ccccc23)c1`: the pIC50 in test [1] was under 4.70; in test [2], 4.76.
